Structures are written as SMILES. Residue numbers refer to the chain shown, from its start. The source made the active and inactive calls. The calls are words filed in the database; no cut-off is given here.

One series deals with T1, Lysosomal acid glucosylceramidase (Homo sapiens, UniProt P04062).
T1 sequence (P04062 whole entry): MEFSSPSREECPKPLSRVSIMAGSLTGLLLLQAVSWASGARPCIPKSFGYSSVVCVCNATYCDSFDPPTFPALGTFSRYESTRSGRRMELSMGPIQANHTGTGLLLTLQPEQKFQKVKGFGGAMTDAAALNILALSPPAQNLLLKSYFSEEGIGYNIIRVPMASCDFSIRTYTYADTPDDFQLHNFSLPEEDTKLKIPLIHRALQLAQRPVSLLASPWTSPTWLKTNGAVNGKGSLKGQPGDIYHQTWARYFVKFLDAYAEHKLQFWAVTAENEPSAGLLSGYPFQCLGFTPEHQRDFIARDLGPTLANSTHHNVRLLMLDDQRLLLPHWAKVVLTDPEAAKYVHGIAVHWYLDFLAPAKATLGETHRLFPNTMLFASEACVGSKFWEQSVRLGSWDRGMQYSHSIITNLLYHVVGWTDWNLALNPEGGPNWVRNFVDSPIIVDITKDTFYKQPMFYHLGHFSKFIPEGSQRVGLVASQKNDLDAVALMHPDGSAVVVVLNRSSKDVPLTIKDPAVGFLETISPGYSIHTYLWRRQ
The series can be described thus: Competitive inhibition of wild type human glucocerebrosidase using 4-methylumbelliferyl beta-D-glucopyranoside as substrate after 15 mins by Dixon and Line-Weaver Burk plot analysis […].
Details: not given
What is called Ki is the dissociation constant of the complex between target and ligand, obtained from inhibition or displacement. Read a high Ki as weaker binding. `O[C@@H]1[C@@H](O)[C@@H](CCSC2CCCCC2)NC[C@H]1O` gave an inhibitory constant (Ki) of 4 nM. This lies in the single-digit nanomolar range.

Turning to `O[C@@H]1[C@@H](O)[C@@H](CCSC2CCCC2)NC[C@H]1O`, the Ki is 6 nM.

Take `CCCCCCCCSCC[C@H]1NC[C@@H](O)[C@H](O)[C@H]1O.Cl`: the affinity, expressed as Ki, was 0.4 nM.

The target of the next series is T2, Cytosolic beta-glucosidase (Homo sapiens, UniProt Q9H227).
T2 sequence (Q9H227 whole entry): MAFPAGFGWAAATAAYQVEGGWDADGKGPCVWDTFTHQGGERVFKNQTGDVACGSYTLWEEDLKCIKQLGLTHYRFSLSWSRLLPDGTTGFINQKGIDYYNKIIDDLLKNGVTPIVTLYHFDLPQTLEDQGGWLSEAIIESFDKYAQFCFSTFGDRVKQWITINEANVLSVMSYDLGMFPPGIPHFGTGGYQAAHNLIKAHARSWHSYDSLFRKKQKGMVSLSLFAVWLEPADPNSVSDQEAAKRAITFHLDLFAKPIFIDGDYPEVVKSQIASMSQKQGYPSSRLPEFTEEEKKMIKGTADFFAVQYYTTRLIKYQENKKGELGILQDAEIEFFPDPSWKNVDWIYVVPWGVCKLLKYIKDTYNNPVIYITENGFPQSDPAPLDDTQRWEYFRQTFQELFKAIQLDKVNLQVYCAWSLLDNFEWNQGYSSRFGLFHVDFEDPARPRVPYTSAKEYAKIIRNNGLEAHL
The series can be described thus: Inhibition of human cytosolic beta-glucosidase using 4-methylumbelliferyl beta-D-glucopyranoside as substrate after 15 mins by fluorimetric analysis.
Details: not given
In short, it runs like this:
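Purified human cytosolic neutral β-glucosidase was preincubated 15 min at room temperature with a 3-fold compound dilution series. An equal volume of 10 mM 4-MU β-D-glucoside in 100 mM citrate–phosphate pH 7.0 was added, then incubated 30 min at 37 °C. The reaction was stopped with 4-fold excess 100 mM 2-amino-2-methylpropanol and read at ex 365/em 460 nm. IC50 came from nonlinear fitting.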
Broadly, the IC50 is the concentration needed to halve the response being measured. As to `CCCCCCCCSCC[C@H]1NC[C@@H](O)[C@H](O)[C@H]1O.Cl`, half-maximal inhibition (IC50) was put at 2000 nM. That is a single-digit micromolar value.

The next series addresses T3, Lysosomal acid glucosylceramidase (Homo sapiens) (UniProt P04062).
T3 sequence (whole entry): T1 sequence (P04062 whole entry)
The series is described as follows: Thermal denaturation of human glucocerebrosidase by differential scanning fluorimetry assessed as change in melting temperature at 100 uM and pH 7.
Details: not given
For orientation: DSF heats the sample and reads unfolding from a dye or from intrinsic fluorescence.
For `O[C@@H]1[C@@H](O)[C@@H](CCSC2CCCCC2)NC[C@H]1O`, the deltaTm is 13 K.

As for `O[C@@H]1[C@@H](O)[C@@H](CCSC2CCCC2)NC[C@H]1O`, the deltaTm was determined as 11 K.

Turning to `CCCCCCCCSCC[C@H]1NC[C@@H](O)[C@H](O)[C@H]1O.Cl`, the deltaTm worked out at 20 K.

The target in another series is Lysosomal alpha-glucosidase (Homo sapiens) (UniProt P10253). The series is described as follows: Inhibition of human lysosomal alpha-glucosidase using 4-methylumbelliferyl alpha-D-glucopyranoside as substrate at 200 uM by fluorimetric analysis.
Details: not given
The method, boiled down: (§1)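 Enzyme source was a lysosomal-enzyme-enriched ConA-bound human placental fraction, run in 100 mM citrate–phosphate pH 4.5 with 0.025% human serum albumin at 37 °C. Compound was tested at 200 μM in triplicate. An equal volume of 4-MU substrate was added: α-Glc 3.0 mM (α-glucosidase), α-Gal 1.0 mM (α-galactosidase), β-Gal 0.5 mM (β-galactosidase). Reactions were stopped with 4-fold excess 100 mM aminomethylpropanol and fluorescence read at 365/460 nm.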
As to `O[C@@H]1[C@@H](O)[C@@H](CCSC2CCCCC2)NC[C@H]1O`, the inhibition result was “inactive”.

In the case of `O[C@@H]1[C@@H](O)[C@@H](CCSC2CCCC2)NC[C@H]1O`, the inhibition result was “inactive”.

With `CCCCCCCCSCC[C@H]1NC[C@@H](O)[C@H](O)[C@H]1O.Cl`, the inhibition result is “inactive”.

The species named for the next series is Homo sapiens. The series can be described thus: Inhibition of human lysosomal alpha-galactosidase using 4-methylumbelliferyl alpha-D-galactopyranoside as substrate at 200 uM by fluorimetric analysis.
Details: not given
The method, boiled down:
as §1
For the compound `O[C@@H]1[C@@H](O)[C@@H](CCSC2CCCCC2)NC[C@H]1O`, the inhibition entry is “inactive”.

Take `O[C@@H]1[C@@H](O)[C@@H](CCSC2CCCC2)NC[C@H]1O`: the inhibition entry is “inactive”.

Consider `CCCCCCCCSCC[C@H]1NC[C@@H](O)[C@H](O)[C@H]1O.Cl`, for which the inhibition result is “inactive”.

System in another series: not listed separately
The series is described as follows: Cytotoxicity against gaucher patient fibroblast assessed as decrease in cell viability at 10 uM after 5 days by alamar blue assay. Format: cell-based. Conditions: human, 120 h. In short, it runs like this:
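Viability of GD patient fibroblasts grown with compound at 10, 33 and 100 μM was read by a resazurin-based spectrophotometric assay.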
(In general: The colour change of resazurin is a common sign of viable cells or microbes.)
On to `CCCCCCCCSCC[C@H]1NC[C@@H](O)[C@H](O)[C@H]1O.Cl`, for which the Activity result is reported as “Toxic”.

For the next series, the species on record is Homo sapiens. The series can be described thus: Activation of intracellular glucocerebrosidase p.L444P mutant in gaucher patient fibroblast using 4-methylumbelliferyl beta-D-glucopyranoside as substrate relative to control.
Details: not given
With `O[C@@H]1[C@@H](O)[C@@H](CCSC2CCCCC2)NC[C@H]1O`, the fold change (FC) stood at 1.3.

The compound `O[C@@H]1[C@@H](O)[C@@H](CCSC2CCCC2)NC[C@H]1O` gave a fold change (FC) of 1.4.

As to `CCCCCCCCSCC[C@H]1NC[C@@H](O)[C@H](O)[C@H]1O.Cl`, the fold change (FC) amounted to 1.2.

The species entered for the next series is Homo sapiens. The series is described as follows: Activation of beta-N-acetyl hexosaminidase in gaucher patient fibroblast using 4-methylumbelliferyl N-acetyl-beta-D-glucosaminide as substrate.
Details: not given
In short, it runs like this:
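Patient fibroblasts (GD, homozygous mutant GBA) grown in α-MEM with 10% FCS at 37 °C, CO2, with compound for 5 days. Lysates prepared in pH 5.5 citrate–phosphate with Triton X-100 and taurocholate. Lysosomal β-N-acetyl hexosaminidase activity read with fluorogenic 4-MU N-acetyl-β-D-glucosaminide at each compound concentration.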
With `CCCCCCCCSCC[C@H]1NC[C@@H](O)[C@H](O)[C@H]1O.Cl`, the inhibition entry was “Active”.

Another series relates to T4, Lysosomal acid glucosylceramidase (Homo sapiens), P04062 [N409S].
T4 sequence (whole entry): T1 sequence (P04062 whole entry) with N409S
The series can be described thus: Activation of intracellular glucocerebrosidase p.N370S mutant in gaucher patient fibroblast using 4-methylumbelliferyl beta-D-glucopyranoside as substrate relative to control.
Details: not given
As to `O[C@@H]1[C@@H](O)[C@@H](CCSC2CCCCC2)NC[C@H]1O`, the fold change (FC) was 2.2.

`O[C@@H]1[C@@H](O)[C@@H](CCSC2CCCC2)NC[C@H]1O` displayed a fold change (FC) of 2.2.

As for `CCCCCCCCSCC[C@H]1NC[C@@H](O)[C@H](O)[C@H]1O.Cl`, the fold change (FC) stood at 1.6.

The test system is the same in the next series. The series can be described thus: Activation of intracellular glucocerebrosidase p.N370S mutant in gaucher patient fibroblast using 4-methylumbelliferyl beta-D-glucopyranoside as substrate assessed as concentration at which 50% of maximum increase in activity.
Details: not given
Take `O[C@@H]1[C@@H](O)[C@@H](CCSC2CCCCC2)NC[C@H]1O`: the Activity was 1.3 nM.

Regarding `O[C@@H]1[C@@H](O)[C@@H](CCSC2CCCC2)NC[C@H]1O`, the Activity is 5.3 nM.

On to `CCCCCCCCSCC[C@H]1NC[C@@H](O)[C@H](O)[C@H]1O.Cl`, for which the Activity came out at 1 nM.

The species entered for another series is Homo sapiens. The series is described as follows: Activation of intracellular glucocerebrosidase p.L444P mutant in gaucher patient fibroblast using 4-methylumbelliferyl beta-D-glucopyranoside as substrate assessed as concentration at which 50% of maximum increase in activity.
Details: not given
`O[C@@H]1[C@@H](O)[C@@H](CCSC2CCCCC2)NC[C@H]1O`: the Activity was found to be 0.6 nM.

`O[C@@H]1[C@@H](O)[C@@H](CCSC2CCCC2)NC[C@H]1O`: the Activity amounted to 1.2 nM.

`CCCCCCCCSCC[C@H]1NC[C@@H](O)[C@H](O)[C@H]1O.Cl`: the Activity came out at 0.6 nM.

A further series deals with T5, Beta-galactosidase (Homo sapiens) (UniProt P16278).
T5 sequence (whole entry): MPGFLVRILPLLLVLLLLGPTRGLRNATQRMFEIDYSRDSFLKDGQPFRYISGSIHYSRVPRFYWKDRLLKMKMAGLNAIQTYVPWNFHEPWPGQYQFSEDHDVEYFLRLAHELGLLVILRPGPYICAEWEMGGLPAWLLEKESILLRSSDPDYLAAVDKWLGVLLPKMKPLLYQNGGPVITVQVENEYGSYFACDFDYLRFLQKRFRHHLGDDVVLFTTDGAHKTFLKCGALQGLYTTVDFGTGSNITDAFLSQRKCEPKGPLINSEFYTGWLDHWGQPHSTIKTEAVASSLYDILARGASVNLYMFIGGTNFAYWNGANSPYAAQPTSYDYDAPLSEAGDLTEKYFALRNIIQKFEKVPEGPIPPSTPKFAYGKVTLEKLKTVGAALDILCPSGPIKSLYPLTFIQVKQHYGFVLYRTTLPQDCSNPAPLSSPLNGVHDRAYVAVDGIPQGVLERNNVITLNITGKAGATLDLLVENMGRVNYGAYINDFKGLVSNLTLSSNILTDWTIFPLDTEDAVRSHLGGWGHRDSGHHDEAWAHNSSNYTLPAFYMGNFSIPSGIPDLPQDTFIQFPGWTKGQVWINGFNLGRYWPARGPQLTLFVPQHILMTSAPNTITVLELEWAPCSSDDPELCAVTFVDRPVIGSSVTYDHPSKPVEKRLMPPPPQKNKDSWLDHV
The series is described as follows: Inhibition of human lysosomal beta-galactosidase using 4-methylumbelliferyl beta-Dgalactopyranoside as substrate at 200 uM by fluorimetric analysis.
Details: not given
The method, boiled down: as §1
`O[C@@H]1[C@@H](O)[C@@H](CCSC2CCCCC2)NC[C@H]1O`: the inhibition result was “inactive”.

Turning to `O[C@@H]1[C@@H](O)[C@@H](CCSC2CCCC2)NC[C@H]1O`, the inhibition entry is “inactive”.

In the case of `CCCCCCCCSCC[C@H]1NC[C@@H](O)[C@H](O)[C@H]1O.Cl`, the inhibition result was “inactive”.
